From PubChem BioAssay
MITF TRPM1 HTS = increases MITF-driven TRPM1 promoter luciferase signal; AID 588334; activation, % at 12.5 µM; 300,000 tested, 0.75% active; SK-MEL-5 TRPM1-promoter luciferase, 24 h; % of positive control, neutral wells = 0;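 active means mean activation of at least 80% with every replicate also reaching 80%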
ERAP1 inh = inhibitors of human ERAP1 aminopeptidase. Q9NZ08. AID 652197. recombinant ERAP1, Leu-AMC fluorescence, 60 min. 340,000 tested, 0.15% active. inhibition, % at 10.7 µM;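 active means mean replicate inhibition of at least 30%, or all replicates individually reaching that 30% level; inactive means mean below 30% and not every replicate reaching it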
Target sequence (Q9NZ08 whole entry, looked up): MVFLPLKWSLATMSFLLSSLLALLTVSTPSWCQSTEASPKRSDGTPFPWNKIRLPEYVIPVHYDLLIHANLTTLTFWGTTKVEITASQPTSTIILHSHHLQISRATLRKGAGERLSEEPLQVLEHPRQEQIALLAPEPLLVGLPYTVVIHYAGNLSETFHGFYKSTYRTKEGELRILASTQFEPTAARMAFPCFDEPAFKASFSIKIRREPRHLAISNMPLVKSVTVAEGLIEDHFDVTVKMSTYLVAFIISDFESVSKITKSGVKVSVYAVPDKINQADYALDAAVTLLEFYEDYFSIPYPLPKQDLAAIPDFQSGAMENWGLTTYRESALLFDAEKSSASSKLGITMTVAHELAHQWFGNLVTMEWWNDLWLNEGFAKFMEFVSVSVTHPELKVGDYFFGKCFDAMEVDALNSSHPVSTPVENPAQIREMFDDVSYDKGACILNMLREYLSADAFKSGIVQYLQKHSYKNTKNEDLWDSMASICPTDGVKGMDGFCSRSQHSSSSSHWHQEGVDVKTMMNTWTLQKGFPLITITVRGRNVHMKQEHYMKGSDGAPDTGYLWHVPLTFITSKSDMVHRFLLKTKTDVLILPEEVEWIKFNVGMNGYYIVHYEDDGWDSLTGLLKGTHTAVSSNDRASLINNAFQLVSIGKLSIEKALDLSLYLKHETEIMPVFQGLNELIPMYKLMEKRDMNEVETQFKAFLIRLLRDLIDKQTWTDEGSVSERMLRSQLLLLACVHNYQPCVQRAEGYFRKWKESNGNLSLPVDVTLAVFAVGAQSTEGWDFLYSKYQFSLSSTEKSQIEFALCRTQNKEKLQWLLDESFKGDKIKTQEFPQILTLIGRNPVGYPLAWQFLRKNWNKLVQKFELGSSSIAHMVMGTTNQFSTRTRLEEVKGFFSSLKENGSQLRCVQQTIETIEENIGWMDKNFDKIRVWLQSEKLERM
Wnt bcat act = activators of Wnt/beta-catenin signaling | Wnt/beta-catenin reporter cell assay, activator, plate reader | activation, % at 9.35 µM | 300,000 tested, 1.2% active; in the data active means activation above about 30%, passing the limit was not always enough
HIV Env fusion = HIV envelope-mediated fusion inhibition; 360,000 tested, 1.1% active; inhibition, % at 12.3 µM; HeLa-JRFL Env/CEM21 cell fusion, luciferase;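 active means mean replicate inhibition score of at least 50 and every replicate individually at or above 50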
esBAF inh = SWI/SNF esBAF complex inhibition; mouse ES cells, Bmi1-luciferase knock-in reporter, 24 h; 100% = twice the neutral-well signal; reporter increase, % at 12.5 µM; 350,000 tested, 2% active; AID 602393; in the data active means activation above about 40%;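 further: a rise in the Bmi1 reporter signal indicates esBAF inhibition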
Cneo AK release = causes C. neoformans cell lysis | adenylate kinase release luminescence, 4 h; normalised: neutral wells 0, clomiphene wells 100 | lysis activity, % at 15 µM | 360,000 tested, 0.2% active;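 active means mean lysis activity across replicates of at least 80%, whatever share of replicates individually reach that level; inactive means mean lysis activity below 80%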
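Schedule: static 4 h at 37 °C with compound, 1 h detection; system: C. neoformans cells; benchmarks: Clomiphene as positive control; buffer or medium: fresh YPD medium; measure: luminescence rise reflecting yeast cell lysis; measured by: luminescent adenylate kinase detection reagent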
Hits are given with their value; 0 = inactive; - = not tested or not shown; [ ] = another dose, or the depositor's remark. This is a sample that favours compounds with a hit; in the whole collection about 3.5% have one here.

SMILES | MITF TRPM1 HTS | ERAP1 inh | Wnt bcat act | HIV Env fusion | esBAF inh | Cneo AK release
C[C@H](CO)N1C[C@H](C)[C@H](CN(C)C(=O)[C@@H]2CCCN2C)OCc2ccccc2-c2c(n(C)c3ccccc23)C1=O | - | 0 | - | 0 | 0 | 0
CCCC#Cc1cnc2c(c1)C(=O)N([C@@H](C)CO)C[C@H](C)[C@@H](CN(C)C(=O)CCN1CCCCC1)O2 | - | 0 | - | - | 0 | 0
Cc1nc2cc(-c3ccccc3)sc2c(=O)n1N | 0 | 0 | 0 | 64 | - | -
C/C=C/c1cnc2c(c1)C(=O)N([C@H](C)CO)C[C@H](C)[C@H](CN(C)C(=O)C1CCC1)O2 | - | - | - | 0 | - | -
Nc1nc(Nc2ccccc2F)nc(N2CCCC2)c1[N+](=O)[O-] | 88 | 0 | 0 | 0 | 70 | 0
CO[C@@H]1CN(C)C(=O)c2cc(NC(=O)NC(C)C)ccc2OC[C@H](C)N(C)C[C@H]1C | - | 0 | - | - | 0 | 0
O=C1C(=Cc2ccco2)CCCC1=Cc1ccco1 | 0 | 0 | 0 | 0 | 57 | 0
O=[N+]([O-])c1ccccc1-c1nc(-c2ccc(Br)o2)no1 | 0 | 0 | 47 | 0 | - | -
N=C1C(c2nc3ccccc3[nH]2)=C(O)CN1c1ccccc1 | 0 | - | 0 | - | 63 | 0
O=C(C[C@H]1C=C[C@H](NC(=O)CCN2CCCCC2)[C@H](CO)O1)Nc1ccc(-c2ccccc2)cc1 | - | 0 | - | 0 | 0 | 0
O=C(/C=C/c1ccc(Cl)cc1Cl)N1CCc2ccccc21 | 0 | - | 48 | 0 | - | -
CCCCC[C@@H](C)N1C[C@H](COCc2ccccc2)Oc2cc(N3CCC[C@H]3C(N)=O)ccc2S1(=O)=O | - | - | 0 | 76 | - | -
CCCCNC(=O)C[C@H]1C[C@@]2(C(=O)OC)C(=C[C@H](C(C)(C)C)O[C@@H]2C)N(Cc2ccc3c(c2)OCO3)C1=O | - | 0 | 0 | 82 | - | -
COc1ccc(-n2nc(C(=O)NCC(=O)N3CCN(c4ccc(F)cc4)CC3)c3ccccc3c2=O)c(OC)c1 | 0 | 0 | 0 | 0 | 0 | 0
CC(C)C(NC(=O)OCc1ccccc1)C(=O)NC(Cc1ccc(O)cc1)C(=O)O (centres undefined) | 0 | 0 | 0 | 0 | 0 | 0
CCOC(=O)[C@@H](C)N(Cc1ccc(OC)cc1)S(=O)(=O)N(Cc1ccccc1)[C@H](C(=O)OC)C(C)C | 0 | 0 | 0 | 92.1 | 0 | 0
O=C(Nc1nnc(-c2ccco2)s1)c1ccccc1 | 0 | - | 0 | 0 | 0 | 0
O=C(C[C@@H]1CC[C@@H]2[C@H](COC[C@H](O)CN2C(=O)Nc2ccc(C(F)(F)F)cc2)O1)NCC1CCCCC1 | - | 0 | - | - | 0 | 0
Cc1ccc(OCC(=O)O/N=C(\N)c2ccncc2)cc1C | 0 | 0 | 0 | 0 | 54 | 0
COC(=O)c1ccc(NC(=O)CSc2nccn2CCc2ccccc2)cc1 | 0 | - | 0 | 0 | 45.8 | 0
FC(F)Oc1ccc(-c2csc(NNC3=NCCCCC3)n2)cc1 | 0 | 0 | 0 | 0 | 49 | 0
CCOc1ccc(CN2C(=O)c3ccccc3C2=O)cc1C(=O)Nc1nnc(SCC)s1 | 0 | - | 0 | 0 | - | 0
O=C(Nc1ccc(NC(=O)c2ccco2)cc1)c1ccco1 | 0 | 0 | 0 | 0 | 46 | 0
COc1ccc(NC(=O)N(C)C[C@H]2OCc3ccccc3-c3c(n(C)c4ccccc34)C(=O)N([C@@H](C)CO)C[C@@H]2C)cc1 | - | 0 | - | - | 0 | 0
COc1ccc(S(=O)(=O)N(C)C[C@@H]2OCCCC[C@@H](C)Oc3ccc(NC(=O)C4CCCCC4)cc3C(=O)N([C@H](C)CO)C[C@@H]2C)cc1 | - | 0 | - | 0 | 0 | 0
CNc1cncc(-c2cnn(CC(C)C)c2)n1 | - | 0 | 0 | 0 | 43 | 0
Cc1ccc(S(=O)(=O)N(C)C[C@@H]2Oc3ccc(NS(=O)(=O)c4cn(C)cn4)cc3C(=O)N([C@@H](C)CO)C[C@@H]2C)cc1 | - | - | - | 0 | 0 | -
COc1ccc(NC(=O)CCOc2ccccc2)cc1 | 112 | - | - | - | 49 | 0
CO[C@@H]1CN(C)C(=O)c2ccc(NC(=O)C3CC3)cc2OC[C@@H](C)N(C(=O)CN2CCOCC2)C[C@@H]1C | - | 0 | - | - | 0 | 0
O=C1OC(c2ccccc2)=C/C1=C/c1cccs1 | 0 | 0 | 0 | 0 | 26 | 0
